Laboratory results published in ChEMBL document CHEMBL1811899, “Synthesis and evaluation of novel 2-butyl-4-chloro-1-methylimidazole embedded chalcones and pyrazoles as angiotensin converting enzyme (ACE) inhibitors” (Bioorg Med Chem, 2011).
The source made the active and inactive calls. No cut-off for these calls is given here.

target: T1, Angiotensin-converting enzyme (Oryctolagus cuniculus) (UniProt P12822); test: Inhibition of rabbit lung ACE assessed as reduction in hippuryl-histidyl-leucine substrate at 3 uM by colorimetric assay
T1 sequence (whole entry): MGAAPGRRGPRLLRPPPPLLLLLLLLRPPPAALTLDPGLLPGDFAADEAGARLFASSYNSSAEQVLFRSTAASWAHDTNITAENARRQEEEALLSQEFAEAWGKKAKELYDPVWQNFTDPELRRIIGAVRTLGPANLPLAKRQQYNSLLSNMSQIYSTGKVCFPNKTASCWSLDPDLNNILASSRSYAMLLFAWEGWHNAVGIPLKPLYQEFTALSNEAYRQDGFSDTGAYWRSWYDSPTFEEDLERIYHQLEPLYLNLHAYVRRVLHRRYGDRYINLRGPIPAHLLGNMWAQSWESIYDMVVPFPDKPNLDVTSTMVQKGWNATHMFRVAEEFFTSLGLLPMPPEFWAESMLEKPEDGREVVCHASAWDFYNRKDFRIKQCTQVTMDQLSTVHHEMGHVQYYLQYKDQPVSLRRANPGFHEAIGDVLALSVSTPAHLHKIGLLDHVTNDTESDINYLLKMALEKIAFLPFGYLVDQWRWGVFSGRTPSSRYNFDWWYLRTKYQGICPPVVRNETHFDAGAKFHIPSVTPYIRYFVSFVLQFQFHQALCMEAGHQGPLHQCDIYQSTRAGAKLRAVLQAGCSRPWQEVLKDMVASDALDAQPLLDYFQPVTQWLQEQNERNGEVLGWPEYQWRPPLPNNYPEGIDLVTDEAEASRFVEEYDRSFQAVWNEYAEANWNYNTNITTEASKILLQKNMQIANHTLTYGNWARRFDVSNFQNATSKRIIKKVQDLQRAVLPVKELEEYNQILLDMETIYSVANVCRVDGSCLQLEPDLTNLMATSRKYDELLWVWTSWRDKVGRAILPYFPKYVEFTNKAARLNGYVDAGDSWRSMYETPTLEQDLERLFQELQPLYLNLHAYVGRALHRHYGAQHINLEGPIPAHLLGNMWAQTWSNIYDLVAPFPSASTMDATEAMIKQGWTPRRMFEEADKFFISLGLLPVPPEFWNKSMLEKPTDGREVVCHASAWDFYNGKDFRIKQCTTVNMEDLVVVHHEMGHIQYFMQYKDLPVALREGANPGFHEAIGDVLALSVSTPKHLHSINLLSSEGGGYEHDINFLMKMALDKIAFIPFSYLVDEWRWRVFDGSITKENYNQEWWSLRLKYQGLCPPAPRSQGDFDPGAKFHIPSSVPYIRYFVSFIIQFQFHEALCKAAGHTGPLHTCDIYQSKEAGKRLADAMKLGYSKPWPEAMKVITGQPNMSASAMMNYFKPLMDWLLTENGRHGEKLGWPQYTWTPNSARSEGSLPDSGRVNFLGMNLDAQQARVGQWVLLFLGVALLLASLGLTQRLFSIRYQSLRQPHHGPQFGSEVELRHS
Method in brief: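 Rabbit lung homogenised (1 g in 10 mL of 0.05 M sodium borate, pH 8.2, with 0.3 M NaCl and 0.5% Triton X-100, 4 °C) and centrifuged to give the ACE source. Enzyme and test solution preincubated 10 min at 37 °C. The reaction was started with borate/NaCl buffer plus 5 mM HHL stock and run 30 min at 37 °C. Released hippuric acid was reacted with pyridine and benzenesulfonyl chloride, and the yellow product read at 410 nm. Inhibition% = 100 − (T/C)×100.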

| Structure (SMILES) | inhibition |
| --- | --- |
| CCCCc1nc(Cl)c(/C=C/C(=O)c2ccco2)n1C | Active |
| CCCCc1nc(Cl)c(/C=C/C(=O)c2cc(OC)c(OC)c(OC)c2)n1C | Active |
| CCCCc1nc(Cl)c(C2CC(c3cccc4ccccc34)=NN2C(C)=O)n1C (stereo not given) | inactive |
| CCCCc1nc(Cl)c(/C=C/C(=O)c2cccnc2)n1C | Active |
| CCCCc1nc(Cl)c(/C=C/C(=O)c2cccs2)n1C | Active |

Continued, values first:

| inhibition | Structure (SMILES) |
| --- | --- |
| Active | CCCCc1nc(Cl)c(/C=C/C(=O)c2cccc3ccccc23)n1C |
| Active | CCCCc1nc(Cl)c(/C=C/C(=O)c2ccc([N+](=O)[O-])cc2)n1C |
| Active | CCCCc1nc(Cl)c(/C=C/C(=O)c2ccc(C)cc2)n1C |
| Active | CCCCc1nc(Cl)c(/C=C/C(=O)c2ccc(Br)s2)n1C |
| Active | CCCCc1nc(Cl)c(/C=C/C(=O)c2ccc3oc4ccccc4c3c2)n1C |
| Active | CCCCc1nc(Cl)c(/C=C/C(=O)c2ccc(Cl)s2)n1C |
| Active | CCCCc1nc(Cl)c(/C=C/C(=O)c2ccc3c(c2)c2ccccc2n3C)n1C |
| Active | CCCCc1nc(Cl)c(/C=C/C(=O)c2ccccc2)n1C |
| Active | CCCCc1nc(Cl)c(/C=C/C(=O)c2ccc(OC)cc2)n1C |
| Active | CCCCc1nc(Cl)c(/C=C/C(=O)c2cccc(Br)n2)n1C |
| Active | CCCCc1nc(Cl)c(/C=C/C(=O)c2ccc3ccccc3c2)n1C |

target: T1, Angiotensin-converting enzyme (Oryctolagus cuniculus); test: (§1) Inhibition of rabbit lung ACE assessed as reduction in hippuryl-histidyl-leucine substrate by colorimetric assay
Method in brief: (§2)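 ACE came from a rabbit lung homogenate in 0.05 M sodium borate, pH 8.2, 0.3 M NaCl, 0.5% Triton X-100 at 4 °C, centrifuged. Enzyme was preincubated with compound for 10 min at 37 °C, then run for 30 min at 37 °C with 5 mM HHL stock in borate/NaCl buffer. Hippuric acid was derivatised with pyridine and benzenesulfonyl chloride and read at 410 nm. IC50 was taken from % inhibition versus concentration curves; means of three experiments.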

| inhibition | Structure (SMILES) |
| --- | --- |
| Dose-dependent effect | CCCCc1nc(Cl)c(/C=C/C(=O)c2ccc[nH]2)n1C |
| Dose-dependent effect | CCCCc1nc(Cl)c(/C=C/C(=O)c2ccc3sc4ccccc4c3c2)n1C |
| Dose-dependent effect | CCCCc1nc(Cl)c(/C=C/C(=O)c2ccc(Cl)s2)n1C |

target: T2, Angiotensin-converting enzyme (Oryctolagus cuniculus, UniProt P12822); test: as §1; method in brief: as §2
T2 sequence (P12822 whole entry): T1 sequence (whole entry)

| Structure (SMILES) | IC50 [µM] |
| --- | --- |
| CCCCc1nc(Cl)c(C2CC(c3ccc(OC)cc3)=NN2C(C)=O)n1C (stereo not given) | 2330 |
| CCCCc1nc(Cl)c(C2CC(c3ccc(Cl)s3)=NN2C(C)=O)n1C (stereo not given) | 1800 |
| CCCCc1nc(Cl)c(/C=C/C(=O)c2ccc[nH]2)n1C | 2.24 |
| CCCCc1nc(Cl)c(C2CC(c3ccc4sc5ccccc5c4c3)=NN2C(C)=O)n1C (stereo not given) | 2010 |
| CCCCc1nc(Cl)c(C2CC(c3ccco3)=NN2C(C)=O)n1C (stereo not given) | 2350 |
| CCCCc1nc(Cl)c(C2CC(c3cc(OC)c(OC)c(OC)c3)=NN2C(C)=O)n1C (stereo not given) | 2120 |
| O=c1cc(-c2ccc(O)cc2)oc2cc(O)cc(O)c12 [APIGENIN] | 280 |
| CCCCc1nc(Cl)c(C2CC(c3ccc([N+](=O)[O-])cc3)=NN2C(C)=O)n1C (stereo not given) | 2220 |

More lines, now with the values ahead:

| IC50 [µM] | Structure (SMILES) |
| --- | --- |
| 730 | O=C(/C=C/c1ccc(O)c(O)c1)c1ccc(O)cc1O [BUTEIN] |
| 2.68 | CCCCc1nc(Cl)c(/C=C/C(=O)c2ccc3sc4ccccc4c3c2)n1C |
| 3.6 | CCCCc1nc(Cl)c(/C=C/C(=O)c2ccc(Cl)s2)n1C |
